Results taken from ChEMBL document CHEMBL1146073, “A pyridazine series of alpha2/alpha3 subtype selective GABA A agonists for the treatment of anxiety” (J Med Chem, 2006).

Key:
[1] = molecular target: GABA-A receptor; alpha-3/beta-3/gamma-2 (Homo sapiens) (UniProt P18507+P28472+P34903); assay: Efficacy against recombinant human GABA-Aalpha3 plus beta-3-gamma-2 expressed in L(tk-) cells by whole cell patch clamp method relative to chlordiazepoxide; type: functional, cell-based
Procedure, shortened: (§1)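 Whole-cell patch clamp on αxβ3γ2 receptors stably expressed in L(tk-) cells, measuring the effect on current evoked by an EC20-equivalent of GABA. Reported relative to full agonist chlordiazepoxide (=1.0), or as direct percent modulation of the EC20 control, with inverse agonism given as percent. Mean of at least four independent experiments.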

[2] = molecular target: T1, GABA-A receptor; alpha-1/beta-3/gamma-2 (Homo sapiens, UniProt P14867+P18507+P28472); assay: Displacement of [3H]Ro-151788 from recombinant human GABA-Aalpha1 receptor plus beta3gamma2; type: protein-complex assay
T1 sequence (P14867 whole entry): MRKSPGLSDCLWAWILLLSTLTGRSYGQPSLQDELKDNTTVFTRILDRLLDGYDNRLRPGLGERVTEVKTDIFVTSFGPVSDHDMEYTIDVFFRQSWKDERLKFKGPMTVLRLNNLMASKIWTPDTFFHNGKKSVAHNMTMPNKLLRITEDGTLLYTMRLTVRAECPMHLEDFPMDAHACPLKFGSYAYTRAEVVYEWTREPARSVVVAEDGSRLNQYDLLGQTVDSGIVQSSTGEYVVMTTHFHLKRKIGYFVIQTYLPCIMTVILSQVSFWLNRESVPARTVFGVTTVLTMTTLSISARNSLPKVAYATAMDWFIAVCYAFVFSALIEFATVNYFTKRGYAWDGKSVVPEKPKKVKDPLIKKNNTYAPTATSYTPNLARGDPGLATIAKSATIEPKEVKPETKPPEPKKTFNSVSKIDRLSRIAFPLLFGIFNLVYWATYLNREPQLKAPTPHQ
T1 sequence (P18507 whole entry): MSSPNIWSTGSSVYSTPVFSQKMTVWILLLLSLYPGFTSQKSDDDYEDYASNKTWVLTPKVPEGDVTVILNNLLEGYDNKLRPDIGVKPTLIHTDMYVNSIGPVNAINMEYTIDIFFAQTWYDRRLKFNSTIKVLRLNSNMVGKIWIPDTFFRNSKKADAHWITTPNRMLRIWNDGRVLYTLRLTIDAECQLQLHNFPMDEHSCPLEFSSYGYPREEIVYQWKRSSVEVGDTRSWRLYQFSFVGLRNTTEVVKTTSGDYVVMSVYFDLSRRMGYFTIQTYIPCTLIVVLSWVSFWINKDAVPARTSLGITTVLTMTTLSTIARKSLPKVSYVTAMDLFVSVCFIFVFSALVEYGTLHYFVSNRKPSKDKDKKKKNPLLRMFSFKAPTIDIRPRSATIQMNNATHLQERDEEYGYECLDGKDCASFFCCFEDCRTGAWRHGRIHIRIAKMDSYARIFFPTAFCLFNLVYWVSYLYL
T1 sequence (P28472 whole entry): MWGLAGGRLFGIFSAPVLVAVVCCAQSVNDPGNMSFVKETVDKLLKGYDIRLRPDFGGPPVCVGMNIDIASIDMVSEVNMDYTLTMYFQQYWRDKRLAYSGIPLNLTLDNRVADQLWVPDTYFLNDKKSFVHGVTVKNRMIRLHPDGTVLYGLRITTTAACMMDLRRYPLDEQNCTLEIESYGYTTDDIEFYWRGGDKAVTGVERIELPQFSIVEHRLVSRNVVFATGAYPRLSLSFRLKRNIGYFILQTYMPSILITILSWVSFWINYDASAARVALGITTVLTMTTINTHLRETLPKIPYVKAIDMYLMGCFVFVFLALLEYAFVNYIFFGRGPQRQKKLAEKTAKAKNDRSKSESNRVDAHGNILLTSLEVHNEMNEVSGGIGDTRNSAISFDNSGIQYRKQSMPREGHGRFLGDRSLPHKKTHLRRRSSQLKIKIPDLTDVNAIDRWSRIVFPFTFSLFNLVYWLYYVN
Procedure, shortened: (§2)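 Benzodiazepine-site binding on stably transfected αxβ3γ2 receptors (x = 1, 2, 3 or 5). Inhibition curves run with [3H]Ro15-1788 at roughly twice its Kd. Ki derived by Cheng-Prusoff equation. Mean of three to six determinations.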

[3] = molecular target: T2, GABA-A receptor; alpha-1/beta-3/gamma-2 (Homo sapiens) (UniProt P14867+P18507+P28472); assay: Efficacy against recombinant human GABA-Aalpha1 plus beta-3-gamma-2 expressed in L(tk-) cells by whole cell patch clamp method; type: functional, cell-based; procedure, shortened: as §1
[4] = Stability in dog assessed as liver microsomal turnover; type: ADME, Canis lupus familiaris; conditions: liver microsomes, read-out: Stability
Procedure, shortened: (§3)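 Test compound at 1 µM, with diazepam as control, incubated 0.25 h with pooled liver microsomes at 0.5 mg/mL protein. Compound remaining quantified by LC/MS/MS. Turnover is the mean of three determinations.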

[5] = molecular target: T3, GABA-A receptor; alpha-5/beta-3/gamma-2 (Homo sapiens, UniProt P18507+P28472+P31644); assay: Displacement of [3H]Ro-151788 from recombinant human GABA-Aalpha5 receptor plus beta3gamma2; type: protein-complex assay; procedure, shortened: as §2
T3 sequence (P18507 whole entry): T1 sequence (P18507 whole entry)
T3 sequence (P28472 whole entry): T1 sequence (P28472 whole entry)
T3 sequence (P31644 whole entry): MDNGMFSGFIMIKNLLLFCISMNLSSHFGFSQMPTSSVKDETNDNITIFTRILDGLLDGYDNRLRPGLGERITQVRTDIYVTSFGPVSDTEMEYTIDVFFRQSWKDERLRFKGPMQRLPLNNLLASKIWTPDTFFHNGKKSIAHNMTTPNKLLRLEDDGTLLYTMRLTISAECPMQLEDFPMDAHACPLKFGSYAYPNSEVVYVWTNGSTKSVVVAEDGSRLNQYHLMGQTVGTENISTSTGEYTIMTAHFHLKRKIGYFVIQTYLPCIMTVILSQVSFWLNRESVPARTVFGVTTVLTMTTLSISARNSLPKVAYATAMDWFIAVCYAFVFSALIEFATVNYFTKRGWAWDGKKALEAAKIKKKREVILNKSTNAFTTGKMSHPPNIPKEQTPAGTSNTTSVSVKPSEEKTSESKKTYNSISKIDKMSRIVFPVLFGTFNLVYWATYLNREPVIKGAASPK

[6] = Stability in rat assessed as liver microsomal turnover; type: ADME, Microsome; conditions: liver microsomes, read-out: Stability; procedure, shortened: as §3
[7] = molecular target: T4, GABA-A receptor; alpha-3/beta-3/gamma-2 (Homo sapiens, UniProt P18507+P28472+P34903); assay: Displacement of [3H]Ro-151788 from recombinant human GABA-Aalpha3 receptor plus beta3gamma2; type: protein-complex assay; procedure, shortened: as §2
T4 sequence (P18507 whole entry): T1 sequence (P18507 whole entry)
T4 sequence (P28472 whole entry): T1 sequence (P28472 whole entry)
T4 sequence (P34903 whole entry): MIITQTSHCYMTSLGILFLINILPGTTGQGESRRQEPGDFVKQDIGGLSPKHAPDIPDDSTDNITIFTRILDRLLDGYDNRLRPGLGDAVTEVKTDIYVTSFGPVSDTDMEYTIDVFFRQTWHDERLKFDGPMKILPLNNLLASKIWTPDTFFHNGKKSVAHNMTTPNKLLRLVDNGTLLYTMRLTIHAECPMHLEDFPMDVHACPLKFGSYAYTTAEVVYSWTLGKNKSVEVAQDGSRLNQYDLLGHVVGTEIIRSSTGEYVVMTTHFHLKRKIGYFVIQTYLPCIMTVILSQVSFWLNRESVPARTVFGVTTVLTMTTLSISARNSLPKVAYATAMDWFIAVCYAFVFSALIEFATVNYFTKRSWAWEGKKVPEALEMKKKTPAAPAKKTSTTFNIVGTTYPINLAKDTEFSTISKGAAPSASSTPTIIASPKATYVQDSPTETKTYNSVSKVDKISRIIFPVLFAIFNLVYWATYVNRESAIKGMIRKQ

[8] = Stability in human assessed as liver microsomal turnover; type: ADME, Microsome; conditions: liver microsomes, read-out: Stability; procedure, shortened: as §3
[9] = Plasma clearance in rat; type: ADME, organism-based
Procedure, shortened: (§4)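 Pharmacokinetics from six animals per species: three dosed iv and three dosed po.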

[10] = molecular target: GABA-A receptor; alpha-2/beta-3/gamma-2 (Homo sapiens) (UniProt P18507+P28472+P47869); assay: Efficacy against recombinant human GABA-Aalpha2 plus beta-3-gamma-2 expressed in L(tk-) cells by whole cell patch clamp method relative to chlordiazepoxide; type: functional, cell-based; procedure, shortened: as §1
[11] = Oral bioavailability in rat; type: ADME, organism-based; conditions: in vivo; procedure, shortened: as §4
[12] = Half life in rat; type: ADME, organism-based; conditions: in vivo; procedure, shortened: as §4
[13] = molecular target: GABA-A receptor; anion channel (Rattus norvegicus) (UniProt O09028+P15431+P18506+P18508+P19969+P20236+P23574+P23576+P28471+P28473+P30191+P62813+P63079+P63138+Q91ZM7+Q9ES14); assay: Receptor occupancy in vivo by displacement of [3H]Ro 15-1788 binding from GABA-A receptor in rat, po; type: functional, organism-based
Procedure, shortened: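 Rat in vivo occupancy measured by [3H]Ro 15-1788 binding after oral dosing. Rats taken as a subgroup after the plus-maze trial, i.e. 30 min post-dose or later. ED50 derived from dose-dependent occupancy. Mean ± SEM, n = 5-10/group.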

[14] = molecular target: T5, GABA-A receptor; alpha-5/beta-3/gamma-2 (Homo sapiens) (UniProt P18507+P28472+P31644); assay: Efficacy against recombinant human GABA-Aalpha5 plus beta-3-gamma-2 expressed in L(tk-) cells by whole cell patch clamp method; type: functional, cell-based; procedure, shortened: as §1
[15] = molecular target: T2, GABA-A receptor; alpha-1/beta-3/gamma-2 (Homo sapiens); assay: Efficacy against recombinant human GABA-Aalpha1 plus beta-3-gamma-2 expressed in L(tk-) cells by whole cell patch clamp method relative to chlordiazepoxide; type: functional, cell-based; procedure, shortened: as §1
[16] = molecular target: T5, GABA-A receptor; alpha-5/beta-3/gamma-2 (Homo sapiens); assay: Efficacy against recombinant human GABA-Aalpha5 plus beta-3-gamma-2 expressed in L(tk-) cells by whole cell patch clamp method relative to chlordiazepoxide; type: functional, cell-based; procedure, shortened: as §1

Efficacy [1] | Ki [2] [nM] | Efficacy [3] [%] | metabolised [4] [%] | Ki [5] [nM] | metabolised [6] [%] | Ki [7] [nM] | metabolised [8] [%] | clearance [9] [mL/min/kg] | Efficacy [10] | bioavailability [11] [%] | half-life [12] [h] | Occ50 [13] [mg/kg] | Efficacy [14] [%] | Efficacy [15] | Efficacy [16] | Activity [13] [mg/kg] | SMILES
0.4 | – | -20 | 31 | 0.7 | 22 | 1.7 | 8 | 30 | 0.2 | 11 | 2.2 | 3 | -20 | – | – | – | Fc1cnc(-c2cc(-c3cnnc(-c4ccccc4F)c3)ccc2F)c(F)c1
0.42 | – | – | 18 | 1.4 | 13 | 3.1 | < 5 | – | – | – | – | 4.6 | – | 0.07 | – | – | Fc1ccc(-c2cc(-c3ccc(F)c(-c4ncc(F)cc4F)c3)cnn2)c(F)c1
0.41 | 3.5 | -7 | – | 5.6 | 23 | 8.2 | < 5 | – | – | – | – | 15.3 | – | – | – | – | Fc1cnc(-c2cc(-c3cnnc(-c4ccncc4F)c3)ccc2F)c(F)c1

More lines, now with the values behind:

SMILES | Efficacy [1] | Ki [2] [nM] | Efficacy [3] [%] | metabolised [4] [%] | Ki [5] [nM] | metabolised [6] [%] | Ki [7] [nM] | metabolised [8] [%] | clearance [9] [mL/min/kg] | Efficacy [10] | bioavailability [11] [%] | half-life [12] [h] | Occ50 [13] [mg/kg] | Efficacy [14] [%] | Efficacy [15] | Efficacy [16] | Activity [13] [mg/kg]
Fc1ccc(-c2cnnc(-c3c(F)cccc3F)c2)cc1-c1ncccc1F | 0.24 | 0.1 | -5 | 24 | 0.3 | 19 | 0.4 | 13 | – | – | – | – | – | – | – | – | –
Fc1ccccc1-c1cc(-c2ccc(F)c(-c3ncccc3F)c2)cnn1 | 0.31 | – | – | 34 | 0.5 | 11 | 0.9 | – | – | – | – | – | – | – | 0.11 | – | –
Fc1cnc(-c2cc(-c3cnnc(-c4ncccc4F)c3)ccc2F)c(F)c1 | 0.17 | 0.4 | -26 | – | 3.2 | < 5 | 1.7 | < 5 | – | – | – | – | – | – | – | 0.14 | < 0.2
Fc1ccc(-c2cnnc(-c3c(F)cncc3F)c2)cc1-c1ncccc1F | 0.39 | 0.8 | -7 | 9 | 3 | 9 | 3.2 | 9 | – | – | – | – | < 0.2 | – | – | – | –
Fc1ccc(-c2cnnc(-c3ncccc3F)c2)cc1-c1ncccc1F | 0.4 | 0.5 | -30 | 2 | 2.4 | 3 | 1.4 | 5 | – | – | – | – | – | – | – | – | 0.5
Fc1ccc(-c2cc(-c3ccc(F)c(-c4ncc(F)cc4F)c3)cnn2)cc1 | 0.21 | – | – | 20 | 3.8 | 7 | 5.6 | – | – | – | – | – | – | – | 0.02 | – | –
Fc1cnccc1-c1cc(-c2ccc(F)c(-c3ncccc3F)c2)cnn1 | 0.58 | 0.9 | -8 | 8 | 7.7 | 17 | 5.6 | 8 | 91 | 0.24 | 5 | 0.8 | 7.2 | -3 | – | – | –
